Key:
K562 = experiment: Growth inhibition of human K562 cells expressing p210Bcr/Abl after 96 hrs by trypan blue exclusion assay; format: functional, cell-based; settings: K562, 96 h
Method in brief: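 K562 cells were kept in RPMI with 10% FBS and penicillin–streptomycin at 37 °C under 5% CO2. Cells were seeded at 1 × 10^5 cells/mL with a range of compound concentrations, using DMSO as the negative control. After 96 h, viability was counted by Trypan blue exclusion and expressed as percent of DMSO control to derive GI50.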

DU-145 = experiment: Growth inhibition of human DU145 cells after 96 hrs by trypan blue exclusion assay; format: functional; settings: DU-145, 96 h

| Structure (SMILES) | GI50 (K562) [µM] | GI50 (DU-145) [µM] |
| --- | --- | --- |
| O=C(O)c1ccc(C(=O)/C(=C\c2ccccc2F)SCc2ccc(Br)cc2)cc1 | 10 | 10 |
| COc1cc(OC)c(/C=C(\C(=O)c2ccc(Cl)cc2)S(=O)(=O)c2ccc(C)cc2)c(OC)c1 | 10 | 25 |
| CN(C)c1ccc(/C=C(/SCc2ccc(F)cc2)C(=O)c2ccc(Cl)cc2)cc1 | 1 | 50 |
| Cc1ccc(CS(=O)(=O)/C(=C/c2sccc2C)C(=O)c2ccc(Cl)cc2)cc1 | 25 | 25 |
| O=C(/C(=C\c1ccccc1OCc1ccccc1)S(=O)(=O)c1ccc(Br)cc1)c1ccc(Cl)cc1 | 1 | 1 |
| Cc1ccc(S/C(=C/c2ccc(F)cc2C(F)(F)F)C(=O)c2ccc(Br)cc2)cc1 | 25 | 25 |
| COc1cc(OC)c(/C=C(\C(=O)c2ccc([N+](=O)[O-])cc2)S(=O)(=O)Cc2ccc(Cl)cc2)c(OC)c1 | 10 | 10 |
| Cc1ccc(CS/C(=C/c2ccc(Cl)c([N+](=O)[O-])c2)C(=O)c2ccc(C(=O)O)cc2)cc1 | 1 | 1 |
| O=C(C(=Cc1ccc(Br)cc1)S(=O)(=O)Cc1ccc(I)cc1)c1ccc(Br)cc1 | > 50 | > 50 |
| CCOc1ccc(/C=C(/SCc2ccc(F)cc2)C(=O)c2ccc(Br)cc2)cc1OC | 1 | 50 |
| Cc1ccc(CS/C(=C/c2sccc2C)C(=O)c2ccc(Cl)cc2)cc1 | 10 | 10 |
| Cc1ccc(CS/C(=C/c2c[nH]c3ccc(Br)cc23)C(=O)c2ccc(Cl)cc2)cc1 | 1 | 1 |
| Cc1ccc(S/C(=C/c2cc(Cl)cc(Cl)c2Cl)C(=O)c2ccc(Cl)cc2)cc1 | 50 | 50 |
| Cc1ccc(S/C(=C/c2c(O)cc(O)cc2O)C(=O)c2ccc(Br)cc2)cc1 | 50 | > 100 |
| CSc1ccc(/C=C(/SCc2ccc(C)cc2)C(=O)c2ccc(Br)cc2)cc1 | 10 | > 100 |
| Cc1ccc(S/C(=C/c2ccc(Cl)c(Cl)c2)C(=O)c2ccc(Br)cc2)cc1 | 50 | 50 |
| O=C(/C(=C\c1c[nH]c2ccc(Cl)cc12)SCc1ccc(F)cc1)c1ccc(Br)cc1 | 1 | 1 |
| Cc1ccsc1/C=C(\C(=O)c1ccc(Cl)cc1)S(=O)(=O)Cc1ccc(Cl)cc1 | 25 | 25 |
| COc1cc(OC)c(/C=C(/SCc2ccc(Cl)cc2Cl)C(=O)c2ccc(Cl)cc2)c(OC)c1 | 25 | 1 |
| COc1ccc(/C=C(/Sc2ccc(Br)cc2)C(=O)c2ccc(Br)cc2)c(F)c1 | 1 | 20 |
| Cc1ccc(S/C(=C/c2ccc(Cl)cc2Cl)C(=O)c2ccc(Cl)cc2)cc1 | 10 | 10 |
| O=C(/C(=C\c1c(O)cc(O)cc1O)S(=O)(=O)c1ccc(Br)cc1)c1ccc(Cl)cc1 | > 100 | > 100 |
| O=C(/C(=C\c1ccc(Cl)cc1)SCc1ccc(Cl)cc1)c1ccc(Br)cc1 | 1 | 10 |
| Cc1cc(C)cc(/C=C(/SCc2ccc(Cl)cc2)C(=O)c2ccc(Cl)cc2)c1 | 10 | 10 |
| Cc1ccc(S/C(=C/c2ccc(N(C)C)cc2)C(=O)c2ccc(Br)cc2)cc1 | 50 | > 100 |

| Structure (SMILES) | GI50 (K562) [µM] | GI50 (DU-145) [µM] |
| --- | --- | --- |
| Cc1ccc(S/C(=C/c2cc([N+](=O)[O-])ccc2F)C(=O)c2ccc(Cl)cc2)cc1 | 1 | 10 |
| CN(C)c1ccc(/C=C(/SCc2ccc(Cl)cc2Cl)C(=O)c2ccc(Cl)cc2)cc1 | > 100 | 50 |
| Cc1ccsc1/C=C(/SCc1ccc(Cl)cc1Cl)C(=O)c1ccc(Cl)cc1 | 50 | 10 |
| Cc1ccsc1/C=C(\C(=O)c1ccc(Cl)cc1)S(=O)(=O)Cc1ccc(F)cc1 | 1 | 10 |
| O=C(/C(=C\c1ccc(Cl)cc1Cl)Sc1ccc(Br)cc1)c1ccc(Br)cc1 | 1 | 1 |
| O=C(O)c1ccc(C(=O)/C(=C\c2ccc(N3CCN(Cc4ccccc4)CC3)c([N+](=O)[O-])c2)SCc2ccc(F)cc2)cc1 | 1 | 1 |
| Cc1ccc(S/C(=C/c2c[nH]c3ccccc23)C(=O)c2ccc(Br)cc2)cc1 | 10 | 10 |
| Cc1ccc(CS/C(=C/c2c[nH]c3ccc(Cl)cc23)C(=O)c2ccc(Cl)cc2)cc1 | 1 | 1 |
| O=C(/C(=C\c1ccc([N+](=O)[O-])c(O)c1)SCc1ccc(Br)cc1)c1cc(Cl)ccc1O | 10 | 10 |
| O=C(/C(=C\c1ccc(O)c([N+](=O)[O-])c1)Sc1c(F)c(F)c(F)c(F)c1F)c1ccc(Br)cc1 | 10 | 10 |
| CCOc1ccc(/C=C(\C(=O)c2ccc(Br)cc2)S(=O)(=O)c2ccc(C)cc2)cc1OC | 1 | 1 |
| O=C(/C(=C\c1ccc(O)cc1)SCc1ccc(F)cc1)c1ccc(Cl)cc1 | 10 | 25 |
| Cc1ccc(C)c(/C=C(/SCc2ccc(Cl)cc2)C(=O)c2ccc(Cl)cc2)c1 | 10 | 10 |
| Cc1ccc(S/C(=C/c2ccc(Cl)cc2)C(=O)c2ccc(Br)cc2)cc1 | 1 | 10 |
| Cc1ccc(S(=O)(=O)/C(=C/c2cc(C)ccc2C)C(=O)c2ccc(Cl)cc2)cc1 | 1 | 1 |
| COc1ccc(C(=O)/C(=C\c2ccc(Br)cc2)S(=O)(=O)c2ccc(F)cc2)cc1 | 1 | 1 |
| O=C(/C(=C\c1ccc(F)cc1Cl)S(=O)(=O)c1ccc(Br)cc1)c1ccc(Br)cc1 | 25 | 50 |
| Cc1ccsc1/C=C(/SCc1ccccc1F)C(=O)c1ccc(Cl)cc1 | 50 | 50 |
| CCOc1ccc(/C=C(/SCc2ccc(F)cc2)C(=O)c2ccc(Cl)cc2)cc1OC | 1 | 1 |
| O=C(/C(=C\c1ccc(O)c([N+](=O)[O-])c1)S(=O)(=O)Cc1ccccc1Cl)c1ccc(Cl)cc1 | 10 | 10 |
| O=C(/C(=C\c1ccc(Br)cc1)S(=O)(=O)c1ccc(Br)cc1)c1ccc(Br)cc1 | 10 | 10 |
| O=C(/C(=C\c1c(O)cc(O)cc1O)Sc1ccccc1Br)c1ccc(Br)cc1 | > 100 | > 100 |
| COc1cc(OC)c(C=C(C(=O)c2ccc(Cl)cc2)S(=O)(=O)Cc2ccccc2Cl)c(OC)c1 | 25 | > 100 |
| Cc1ccc(CS/C(=C/c2ccc(C(=O)O)cc2)C(=O)c2ccc(Cl)c([N+](=O)[O-])c2)cc1 | 1 | 10 |
| O=C(/C(=C\c1ccc(O)c([N+](=O)[O-])c1)S(=O)(=O)Cc1ccc(Br)cc1)c1ccc(Br)cc1 | 1 | 10 |

| Structure (SMILES) | GI50 (K562) [µM] | GI50 (DU-145) [µM] |
| --- | --- | --- |
| O=C(/C(=C\c1ccccc1OCc1ccccc1)Sc1ccc(Br)cc1)c1ccc(Cl)cc1 | 10 | 10 |
| Cc1ccc(CS/C(=C/c2ccc(C)s2)C(=O)c2ccc(Cl)cc2)cc1 | 50 | 50 |
| COc1ccc(S/C(=C/c2ccc(Cl)cc2Cl)C(=O)c2ccc(Br)cc2)cc1 | 1 | 1 |
| O=C(/C(=C\c1ccc([N+](=O)[O-])c(O)c1)S(=O)(=O)c1ccc(Br)cc1)c1c(F)c(F)c(F)c(F)c1F | 1 | 1 |
| O=C(/C(=C\c1ccc(Cl)cc1Cl)S(=O)(=O)c1ccc(Br)cc1)c1ccc(Br)cc1 | 1 | 10 |
| Cc1ccc(S/C(=C/c2c[nH]c3ccc(Cl)cc23)C(=O)c2ccc(Cl)cc2)cc1 | 1 | 1 |
| O=C(/C(=C\c1ccc(Cl)cc1)SCc1ccccc1Cl)c1ccc(Cl)cc1 | 1 | 12 |
| O=C(/C(=C\c1ccc(F)cc1F)S(=O)(=O)c1ccc(Cl)cc1)c1ccc(Br)cc1 | 25 | 25 |
| Cc1ccc(CS(=O)(=O)/C(=C/c2cccc(Cl)c2Cl)C(=O)c2ccc(Cl)cc2)cc1 | 1 | 1 |
| COc1ccc(/C=C(/SCc2ccc(Cl)cc2)C(=O)c2ccc(Br)cc2)cc1 | 1 | 10 |
| COc1cc(OC)c(/C=C(\C(=O)c2ccc(Cl)cc2)S(=O)(=O)c2ccc(Br)cc2)c(OC)c1 | > 100 | > 100 |
| O=C(/C(=C\OCc1ccccc1)S(=O)(=O)c1ccccc1Cl)c1ccc(Cl)cc1 | 1 | 1 |
| CSc1ccc(/C=C(\C(=O)c2ccc(Br)cc2)S(=O)(=O)c2ccc(C)cc2)cc1 | 1 | 1 |
| Cc1cc(C)cc(/C=C(\C(=O)c2ccc(Br)cc2)S(=O)(=O)Cc2ccc(F)cc2)c1 | 10 | 10 |
| O=C(/C(=C\c1ccc(Br)cc1)S(=O)(=O)Cc1ccc(F)cc1)c1ccc(Br)cc1 | 10 | 25 |
| Cc1ccc(C)c(/C=C(/Sc2ccc(Br)cc2)C(=O)c2ccc(Cl)cc2)c1 | 10 | 10 |
| COc1ccc(/C=C(\C(=O)c2ccc(Cl)cc2)S(=O)(=O)Cc2ccccc2Cl)cc1 | 25 | 50 |
| O=C(/C(=C\c1ccc(O)cc1O)Sc1ccccc1Br)c1ccc(Br)cc1 | 50 | 50 |
| CSc1ccc(/C=C(\C(=O)c2ccc(Br)cc2)S(=O)(=O)Cc2ccc(C)cc2)cc1 | 10 | 10 |
| O=C(/C(=C\c1cccc(Cl)c1Cl)SCc1ccc(Cl)cc1)c1ccc(Cl)cc1 | 1 | 10 |
| O=C(/C(=C\c1ccc(F)cc1F)Sc1ccc(Br)cc1)c1ccc(Cl)cc1 | 1 | 1 |
| Cc1ccc(S(=O)(=O)/C(=C/c2ccc(O)c([N+](=O)[O-])c2)C(=O)c2ccc(Cl)cc2)cc1 | 25 | 25 |
| O=C(/C(=C\c1ccccc1OCc1ccccc1)SCc1ccc(Cl)c(Cl)c1)c1ccc(Cl)cc1 | 10 | 10 |
| COc1ccccc1/C=C(/SCc1ccc(F)cc1)C(=O)c1ccc(Br)cc1 | 10 | 10 |

— ChEMBL document CHEMBL1240409, “Design, synthesis and evaluation of (E)-alpha-benzylthio chalcones as novel inhibitors of BCR-ABL kinase” (Bioorg Med Chem, 2010)
